Assay results pooled from the literature.
Sample: plasma

O=C([O-])C(=O)[O-].[NH-][C@@H]1CCCC[C@H]1[NH-].[Pt+4] (relative stereo)  half-life (rat; intravenous, 5 mg/kg): 3.1 h
O=C(Nc1cccnn1)N1CCN([C@@H]2CCOc3cc(C(F)(F)F)ccc32)CC1  half-life (male Sprague-Dawley rat; oral, 1 mg/kg): 5.5 h
CCCC[C@@H]1NC(=O)[C@H](Cc2ccc(O)cc2)NC(=O)[C@@H]2CCCN2C(=O)[C@H](CC(=O)O)NC(=O)[C@H](C)NC(=O)[C@H](Cc2ccccc2)NC(=O)[C@@H]2CSCCC(=O)N3CN(CN(C3)C(=O)CCSC[C@@H](C(=O)N[C@@H](CNC(=O)CCc3cn(CCOCCOCCOCCN(CCOCCOCCOCCC(=O)N[C@H]4CSCCC(=O)N5CN6CN(C5)C(=O)CCSC[C@H](NC(=O)[C@@H](CC(=O)O)NC(=O)[C@H](Cc5cccc7ccccc57)NC(=O)[C@@H]5CCCN5C4=O)C(=O)N[C@@H](CCSC)C(=O)N[C@@H](CCCCNC(=N)N)C(=O)N[C@@H](CC(=O)O)C(=O)N[C@@H](Cc4c[nH]c5ccccc45)C(=O)N[C@@H](CO)C(=O)N[C@@H]([C@@H](C)O)C(=O)N4CCC[C@H]4C(=O)N4C[C@H](O)C[C@H]4C(=O)N[C@@H](Cc4c[nH]c5ccccc45)C(=O)N[C@H](C(N)=O)CSCCC6=O)CCOCCOCCOCCn4cc(CCC(=O)NC[C@H](NC(=O)[C@@H]5CSCCC(=O)N6CN7CN(C6)C(=O)CCSC[C@H](NC(=O)[C@H](Cc6ccc(O)cc6)NC(=O)[C@@H]6CCCN6C(=O)[C@@H](C)NC(=O)[C@H](CCC(=O)O)NC(=O)[C@@H]6CCCN6C(=O)[C@H](CC(C)(C)C)NC(=O)[C@@H](NC(C)=O)CSCCC7=O)C(=O)N[C@@H](Cc6ccccc6)C(=O)N[C@@H](C)C(=O)N[C@@H](CC(=O)O)C(=O)N6CCC[C@H]6C(=O)N[C@@H](Cc6ccc(O)cc6)C(=O)N[C@@H](CCCC)C(=O)N5)C(N)=O)nn4)nn3)C(N)=O)NC1=O)C(=O)CCSC[C@H](NC(C)=O)C(=O)N[C@@H](CC(C)(C)C)C(=O)N1CCC[C@H]1C(=O)N[C@@H](CCC(=O)O)C(=O)N[C@H](C)C(=O)N1CCC[C@H]1C(=O)N[C@@H](Cc1ccc(O)cc1)C(=O)N2  half-life (rat; intravenous, 2 mg/kg): 3.6 h
[2H]C([2H])(c1cc(F)c(F)cc1F)n1c(=O)n(Cc2ncn(C)n2)c(=O)[nH]/c1=N\c1cc2cn(C)nc2cc1Cl  half-life (male Sprague-Dawley rat; oral, 25 mg/kg): 4.16 h
CSCC[C@H](NC(=O)COCCOCCNC(=O)COCCOCCNC(=O)CC[C@H](NC(=O)CCCCCCCCCCCCCCCCC(=O)O)C(=O)O)C(=O)N[C@H]1CSSC[C@@H](C(=O)NCC(=O)N[C@@H](CO)C(=O)NCC(=O)N[C@@H](CO)C(=O)N[C@@H](CC(=O)O)C(=O)N[C@@H](Cc2ccc(O)cc2)C(=O)N[C@@H](CCCCN)C(=O)N[C@@H](CC(=O)O)C(=O)N[C@@H](CC(=O)O)C(=O)N[C@@H](CC(=O)O)C(=O)N[C@@H](CC(=O)O)C(=O)N[C@@H](CCCCN)C(N)=O)NC(=O)[C@H](Cc2ccccc2)NC(=O)[C@@H]2CCCN2C(=O)[C@H](Cc2c[nH]c3ccccc23)NC(=O)[C@H](CC(C)C)NC(=O)[C@H](CCSC)NC(=O)[C@H](Cc2c[nH]cn2)NC(=O)[C@H](Cc2ccccc2)NC(=O)[C@H](Cc2c[nH]cn2)NC(=O)[C@H]([C@@H](C)O)NC(=O)[C@H](Cc2ccccc2)NC1=O  half-life (male Sprague-Dawley rat; intravenous): 10.7 h
Cc1ncc(C)n2nc(/C=C/c3nc(N4CCCC4)cc(N4CCOCC4)n3)nc12  half-life (male Sprague-Dawley rat; oral, 0.3 mg/kg): 6 h
CC(C)C[C@@H]1NC(=O)[C@H](CC(=O)O)NC(=O)[C@H](Cc2ccccc2)NC(=O)[C@H](Cc2c[nH]cn2)NC(=O)[C@H]([C@@H](C)O)NC(=O)[C@H](Cc2ccccc2)NC(=O)[C@@H](NC(=O)[C@H](C)NC(=O)COCCOCCNC(=O)COCCOCCNC(=O)CC[C@H](NC(=O)CCCCCCCCCCCCCCCCC(=O)O)C(=O)O)CSSC[C@@H](C(=O)O)NC(=O)[C@H](Cc2ccccc2)NC(=O)[C@@H]2CCCN2C(=O)[C@H](Cc2c[nH]c3ccccc23)NC(=O)[C@H](CC(C)C)NC1=O  half-life (male Sprague-Dawley rat; intravenous): 4.17 h
CCCCCn1nc(C(=O)Nc2cccc3ccccc23)c2ccccc21  half-life (male Long-Evans rat; intraperitoneal, 3 mg/kg): 5.4 h
Cn1cnc(Cn2c(=O)[nH]/c(=N\c3cc4cn(C)nc4cc3Cl)n(Cc3cc(F)c(F)cc3F)c2=O)n1  half-life (male Sprague-Dawley rat; oral, 25 mg/kg): 3.86 h
CCCC[C@@H]1NC(=O)[C@H](Cc2ccc(O)cc2)NC(=O)[C@@H]2CCCN2C(=O)[C@H](CC(=O)O)NC(=O)[C@H](C)NC(=O)[C@H](Cc2ccccc2)NC(=O)[C@@H]2CSCCC(=O)N3CN(CN(C3)C(=O)CCSC[C@H](NC(C)=O)C(=O)N[C@@H](CC(C)(C)C)C(=O)N[C@@H](CCC(=O)O)C(=O)N[C@@H](CCC(=O)O)C(=O)N[C@H](CCCCNC(=O)CCc3cn(CCOCCOCCOCCOCCOCCC(=O)N[C@H]4CSCCC(=O)N5CN6CN(C5)C(=O)CCSC[C@H](NC(=O)[C@@H](CC(=O)O)NC(=O)[C@H](Cc5cccc7ccccc57)NC(=O)[C@@H]5CCCN5C4=O)C(=O)N[C@@H](CCSC)C(=O)N[C@@H](CCCCNC(=N)N)C(=O)N[C@@H](CC(=O)O)C(=O)N[C@@H](Cc4c[nH]c5ccccc45)C(=O)N[C@@H](CO)C(=O)N[C@@H]([C@@H](C)O)C(=O)N4CCC[C@H]4C(=O)N4C[C@H](O)C[C@H]4C(=O)N[C@@H](Cc4c[nH]c5ccccc45)C(=O)N[C@H](C(N)=O)CSCCC6=O)nn3)C(=O)N3CCC[C@H]3C(=O)N[C@@H](Cc3ccc(O)cc3)C(=O)N2)C(=O)CCSC[C@@H](C(N)=O)NC1=O  half-life (rat; intravenous, 2 mg/kg): 1.7 h
COC(=O)C(NC(=O)c1cn(CCCCCF)c2ccccc12)C(C)(C)C (stereo not drawn)  half-life (male Sprague-Dawley rat; subcutaneous, 100 µg/kg): 10.3 h
N=c1c2c(-c3ccccc3)c(-c3ccccc3)n(Cc3ccccc3)c2ncn1[C@H]1CC[C@H](O)CC1  half-life (male Sprague-Dawley rat; intravenous, 2 mg/kg, single dose): 8.9 h
CCN1CC2(CCN(CCc3cc(F)ccc3F)CC2)O[C@H](C)C1=O  half-life (Wistar rat; intraperitoneal, 3 mg/kg, single dose): 0.333 h
Cl.Cl.O=C(CCN1CCCCC1)c1ccc(-c2ccc(C(=O)CCN3CCCCC3)cc2)cc1  half-life (Sprague-Dawley rat; oral, 50 mg/kg): 7.54 h
[2H]C([2H])([2H])n1cc2cc(Nc3nc(=O)n(Cc4ncn(C)n4)c(=O)n3Cc3cc(F)c(F)cc3F)c(Cl)cc2n1  half-life (male Sprague-Dawley rat; oral, 25 mg/kg): 3.39 h
